High-throughput results: PubChem, The Scripps Research Institute Molecular Screening Center
GalR3 antagonist: antagonists of human GalR3; O60755; HEK293 GalR3-CNG cAMP membrane potential fluorescence; galR3 body fused to GalR1 C-terminus; inhibition, % at 3 µM; actives 0.44% (n = 360,000); AID 651719;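 active means inhibition above the screen-wide average plus 3 SD, cut at about 13% in these data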;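 further: forskolin and galanin both at EC90 stimulate the cells; cAMP rise reported by CNG channel membrane potential dye signal; 0% = forskolin plus galanin with DMSO and 100% = forskolin alone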
Target sequence (O60755 1-299 limits assumed): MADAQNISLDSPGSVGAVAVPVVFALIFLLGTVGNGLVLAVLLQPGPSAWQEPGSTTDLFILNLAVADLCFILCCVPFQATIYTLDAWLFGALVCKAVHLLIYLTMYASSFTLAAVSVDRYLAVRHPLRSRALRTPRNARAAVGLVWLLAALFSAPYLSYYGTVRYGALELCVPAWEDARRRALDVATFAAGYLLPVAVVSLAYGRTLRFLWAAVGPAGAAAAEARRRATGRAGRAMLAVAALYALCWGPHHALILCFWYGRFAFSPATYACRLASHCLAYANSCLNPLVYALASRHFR
CHO parental Ca: counter-screen: ATP calcium response change in parental CHO cells; actives 0.63% (n = 330,000); parental CHO-K1, ATP-induced calcium, Fluo-8 fluorescence; inhibition, % at 5.6 µM;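 active means inhibition above that plate's mean sample inhibition plus 3 SD, cut at about 26% in these data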;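 further: 0% = ATP-challenged DMSO wells and 100% = DMSO wells without ATP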
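Material – parental CHO cells · Reagent – ATP stimulus · Compound – single nominal dose of 5.6 µM per compound · Detection – Fluo-8 fluorescence · Read-out basis – percent inhibition of calcium signal · Controls – ATP-challenged DMSO wells low, unchallenged DMSO wells high · Repeats – no replicates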
OX1R antag-1: antagonists of human orexin 1 receptor | O43613 | CHO/OX1R cells, Fluo-8 calcium fluorescence, orexin A | inhibition, % at 5 µM | actives 0.43% (n = 330,000);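 active means inhibition above its plate's threshold, mean inhibition of all tested compounds on the plate plus 3 SD, cut at about 37% in these data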;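 further: 0% = orexin A challenge wells and 100% = SB-334867-A antagonist wells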
GPR7 antagonist: human neuropeptides B/W receptor 1 antagonism. P48145. GPR7-expressing cells, fluorescence antagonist assay. inhibition, % at 4.4 µM. actives 1.1% (n = 290,000). AID 1861; in the data active means inhibition above about 16%, passing the limit was not always enough;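 further: cells stimulated with the agonist NPW; 0% = agonist with vehicle and 100% = vehicle without agonist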
Target sequence (P48145 whole entry, looked up): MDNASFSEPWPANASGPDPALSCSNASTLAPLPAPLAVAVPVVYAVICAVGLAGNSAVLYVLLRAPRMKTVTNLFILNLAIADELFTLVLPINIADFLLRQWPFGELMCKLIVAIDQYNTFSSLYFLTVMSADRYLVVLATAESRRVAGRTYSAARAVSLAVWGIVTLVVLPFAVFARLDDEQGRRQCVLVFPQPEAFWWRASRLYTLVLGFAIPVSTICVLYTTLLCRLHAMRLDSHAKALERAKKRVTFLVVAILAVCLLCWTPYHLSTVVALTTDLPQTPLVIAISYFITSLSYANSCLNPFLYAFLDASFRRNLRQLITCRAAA
OX1R antag-2: antagonists of human orexin 1 receptor (OX1R); O43613; inhibition, % at 6.6 µM; AID 485270; actives 1.8% (n = 330,000); OX1R-expressing cells, FRET antagonist read-out; in the data active means inhibition mostly above about 38%, no sharp cut-off; inactive means mostly below about 40%;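 further: 0% = agonist challenge alone and 100% = reference antagonist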
The depositor's hits bear a star; · = not tested or not shown; ! = a repeat was not active. Rows were chosen to be rich in hits. Some 3.1% of all compounds tested hit in one or more screens of this group.

SMILES	GalR3 antagonist	CHO parental Ca	OX1R antag-1	GPR7 antagonist	OX1R antag-2
CN1CCN(c2cc(N3CCN(C(=O)c4ccco4)CC3)c3c4c(onc24)-c2ccccc2C3=O)CC1	·	-11	-33	3	38
Cc1ccc2c(c1)c1c3n2CC(=C2C(=O)OC(C)(C)OC2=O)NC3CCC1 (stereo not drawn)	-1	-12	28	-6	43*
COCCN1CCCc2nc(-c3ccc(F)cc3)ccc21	-3	·	·	·	·
c1ccc(-c2ccc(C(c3ccccc3)n3ccnc3)cc2)cc1 (stereo not drawn)	·	-8	-18	36*!	23
COc1ccc(OC)c(CNn2c(-c3cccc(C)c3)nc3ccccc3c2=O)c1	-7	-26	6	-15	50*
Cc1cc2oc(=O)cc(CN(C)Cc3ccccc3)c2cc1C(C)C	-8	31*	12	-32	0
CCOC(=O)/C=C/S(=O)(=O)c1ccc(NC(C)=O)cc1	-3	26	1	18*	-3
O=S(=O)(Nc1ccccc1)c1ccc(Oc2ncc(C(F)(F)F)cc2Cl)cc1	-2	73*	88*	-4	47*
CC(=O)N1CCN(C(=O)C(Cc2ccccc2)NC(=O)c2ccccc2)CC1 (stereo not drawn)	-6	1	11	·	5
Cc1ccc(OCC(=O)Nc2ccc3c(c2)C(=O)NC3=O)c(C)c1	-4	-12	-5	20	37
COc1ccc2c(COC(=O)CNS(=O)(=O)c3ccccc3)cc(=O)oc2c1	-6	-12	-17	·	8
COc1ncc(C2=CC(=O)CC(C)(C)C2)cn1	-2	-8	-16	·	13
CCC(NC(=O)c1ccccc1NC(=O)C(C)(C)C)C(=O)N1CC(C)OC(C)C1 (stereo not drawn)	3	-22	-6	·	10
CSc1ccc(Cl)c(C(=O)NCCOc2cc(C)ccc2C(C)C)c1	-13	53*	46*	-10	27
O=C(Cn1c(-c2ccccc2)noc1=O)Nc1ccc(S(=O)(=O)N2CCOCC2)cc1	-4	-7	13	16	0
Cc1ccc(NC(=O)C2CCCN(S(=O)(=O)c3cccc4cccnc34)C2)cc1 (stereo not drawn)	2	-30	-39	6	23
Cc1cc(NS(=O)(=O)c2ccc(NC(=O)Cc3ccc([N+](=O)[O-])cc3)cc2)nc(C)n1	-5	-4	7	·	20
Cc1ccc2nc3c(cc(C(N)=S)c(=N)n3CCCOC(C)C)c(=O)n2c1	-5	-34	-32	-8	47*
COc1cc(/C=C2/NC(=O)N(Cc3ccccc3F)C2=O)ccc1Oc1ccc([N+](=O)[O-])cn1	-4	-8	-13	-2	15
Cc1nc(Nc2ccc3c(c2)OCCO3)c2oc3ccccc3c2n1	-3	-32	-24	-19	55*
O=C(CCCN1C(=O)/C(=C\c2cccc(Br)c2)SC1=S)Nc1ccc(C(=O)O)cc1	-6	·	·	·	·
CCCCN(c1nc2ccccc2nc1Cl)S(=O)(=O)c1ccc(C)cc1	-16	54*	1	-11	15
CC(C)(C)OC(=O)N(CCc1ccccc1)Cc1cccc(OCc2cccc(NC(=O)C3CC3)c2)c1	-7	·	·	·	·
COc1ccccc1-c1cc(C(F)(F)F)n2ncc(C(=O)N3CCc4ccccc4C3)c2n1	-4	-28	-44	0	34
Cc1cc(C)cc(NC(=O)CCn2c(=O)c3cccn3c3ccccc32)c1	-10	-12	13	-1	41*
SMILES	GalR3 antagonist	CHO parental Ca	OX1R antag-1	GPR7 antagonist	OX1R antag-2
Cc1ccc(C(=O)OCCOc2cccc(Cl)c2)cc1S(=O)(=O)N1CCOCC1	-3	16	8	·	33
O=C1CCCC(O)=C1N=Nc1cccc(C(=O)O)c1	-4	8	-19	-3	70*
CCN1CCN(c2ccc(S(=O)(=O)N3CCCCC3)cc2NC(=O)Cc2ccc(Cl)c(Cl)c2)CC1	·	74*	45	·	19
CCCN1C(=O)/C(=C\C=C2/C=CN(CC)c3ccccc32)SC1=S	-12	-5	1	21*	26
CC1(C)CC(CCN)(Cc2ccccc2Cl)CCO1 (stereo not drawn)	-4	-18	-13	-9	-3
O=C(NNc1ccc([N+](=O)[O-])cc1[N+](=O)[O-])c1ccco1	·	-7	-20	-11	86*
Cc1c(C)c2ccc(O)c(CN3CCN(C)CC3)c2oc1=O	0	·	·	-7	·
CCOC(=O)C1=C(Nc2ccc(Br)cc2)C(=O)N(CC)C1	-6	·	·	·	·
O=C(NC1CC1)C1CCN(c2ncnc3c2sc2cccc(F)c23)CC1	4	-12	-11	4	68*
CN(C)c1ccc2nc3c(=O)[nH]c(=O)nc-3n(CC(O)C(O)C(O)CO)c2c1 (stereo not drawn)	-8	12	16	4	74*
CCN(C(=O)COC(=O)c1cccnc1SC)C1CCCCC1	-6	-14	31	·	57*
O=C(CSc1cccs1)Nc1ccc2ccccc2c1	-6	-19	6	-5	41*
Cc1ccc(N)cc1O	1	-5	-11	·	38*
COc1ccc(CCNCc2csc3nc4ccccc4n23)cc1OC	-6	27	29	6	53*
O=C(NCCN1C(=O)S/C(=C/c2cccnc2)C1=O)C1CC(=O)N(Cc2ccccc2)C1 (stereo not drawn)	7	-7	-22	-6	53*
O=C1C2C3C=CC(C3)C2C(=O)N1c1ccc(N2CCN(c3ccccn3)CC2)c([N+](=O)[O-])c1 (stereo not drawn)	-2	63*	29	-2	45
C/C(=N\NC(=O)c1nn(C)c(C)c1Br)c1ccc(NC(=O)C2CCCC2)cc1	-1	·	·	6	·
Cc1ccc(C)c(NC(=O)CN(C)C(=O)c2ccc(S(=O)(=O)N(C)c3ccccc3)cc2)c1	-1	-15	-4	·	30*
COC(=O)N1CCCCC1c1cc(C(=O)NCc2ccccc2)no1 (stereo not drawn)	7	·	·	·	·
Cc1ccccc1C1=CC(=O)CC(C)(C)C1=O	0	·	·	·	·
COC(=O)[C@H]1C[C@@]2(O)CN(S(=O)(=O)c3ccc(C)cc3)C[C@@]2(OC(=O)Nc2cccs2)C[C@H]1C(=O)OC	-5	·	·	·	·
O=C(CSc1nc2ccccc2c(=O)n1CCCN1CCOCC1)Nc1ccc(F)c(Cl)c1	-2	-27	8	·	7
Cc1c(Cl)ccc2sc(NC(=O)C3CC3)nc12	·	3	-20	4	44*
CCOc1ccc(N=Nc2c(=O)[nH]n3c(=O)c4c([nH]c23)CCCC4)cc1	-13	-5	-11	-12	14
CCOC(=O)c1ccc(NC2=CC(=O)C(=O)c3ccccc32)cc1	1	-12	-30	4	28
C=CCN(c1ccccc1)S(=O)(=O)c1cccc(C(=O)NCC(c2cccs2)N2CCOCC2)c1 (stereo not drawn)	0	-34	4	·	39*
COc1ccc(Cn2cc(CN3CC(N4CCSCC4)CS3(=O)=O)nn2)cc1 (stereo not drawn)	2	·	·	·	·
CC(C)[C@H](NC(=O)c1ccccc1Cl)C(=O)Nc1nc(-c2ccccn2)cs1	2	-25	-25	-15	13
